{"source": "ChEMBL document CHEMBL1123211", "about": "“Correspondence analysis applied to steroid receptor binding” (J Med Chem, 1986)"}
{"target": "T1, Glucocorticoid receptor (Homo sapiens) (UniProt P04150)", "T1 sequence (whole entry)": "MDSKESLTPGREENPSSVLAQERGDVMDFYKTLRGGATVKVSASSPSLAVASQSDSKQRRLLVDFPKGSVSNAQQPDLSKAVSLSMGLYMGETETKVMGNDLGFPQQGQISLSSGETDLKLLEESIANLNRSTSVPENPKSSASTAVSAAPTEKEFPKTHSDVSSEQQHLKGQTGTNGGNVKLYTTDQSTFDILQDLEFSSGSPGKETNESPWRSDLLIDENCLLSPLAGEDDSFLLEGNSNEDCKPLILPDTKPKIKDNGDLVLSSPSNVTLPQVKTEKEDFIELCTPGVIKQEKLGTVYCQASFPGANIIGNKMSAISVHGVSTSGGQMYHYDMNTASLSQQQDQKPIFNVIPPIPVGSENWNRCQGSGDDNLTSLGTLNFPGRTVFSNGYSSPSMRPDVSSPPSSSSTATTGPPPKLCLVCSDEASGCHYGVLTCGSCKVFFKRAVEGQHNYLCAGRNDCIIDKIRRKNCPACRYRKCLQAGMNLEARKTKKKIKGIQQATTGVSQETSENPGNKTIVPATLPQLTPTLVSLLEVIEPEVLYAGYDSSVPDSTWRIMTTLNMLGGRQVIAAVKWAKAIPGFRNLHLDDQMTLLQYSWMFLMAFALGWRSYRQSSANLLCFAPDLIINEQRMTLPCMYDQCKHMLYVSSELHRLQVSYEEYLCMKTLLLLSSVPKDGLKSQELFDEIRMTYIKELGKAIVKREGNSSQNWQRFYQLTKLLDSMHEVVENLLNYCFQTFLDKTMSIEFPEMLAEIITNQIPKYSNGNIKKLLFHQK", "test": "Relative binding affinity against glucocorticoid receptor", "method_in_brief": "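Competitive binding: each steroid incubated with receptor-containing cytosol and a radiolabelled marker selective for the receptor. Bound radioactivity separated by dextran-coated charcoal adsorption. The unlabelled radioligand standard curve used 9-10 concentrations; test steroids used 5-6. RBA = 100 × (radioligand conc for 50% displacement ÷ steroid conc for 50% displacement), with reference hormone set to 100. Mean of ≥3 experiments.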"}
{"molecule": "C#C[C@]1(O)CCC2C3CCC4=CC(=O)CCC4=C3CCC21C", "note": "(stereo partly specified)", "Relative binding affinity": 5.7}
{"molecule": "CC12CCC3C4CCC(=O)C=C4CCC3C1CC[C@@]21CCS(=O)O1", "note": "(stereo partly specified)", "Relative binding affinity": 0.4}
{"molecule": "CCC12C=CC3=C4CCC(=O)C=C4C[C@@H](C)C3C1CC[C@]2(C)O", "note": "(stereo partly specified)", "Relative binding affinity": 145}
{"molecule": "C[C@@H]1CC2=CC(=O)CCC2=C2CCC3(C)C(CC[C@]3(C)O)C21", "note": "(stereo partly specified)", "Relative binding affinity": 6.1}
{"molecule": "C[C@@H]1CC2=CC(=O)CCC2=C2C=CC3(C)C(CC[C@]3(C)O)C21", "note": "(stereo partly specified)", "Relative binding affinity": 22}
{"molecule": "CC12C=CC3=C4CCC(=O)C=C4CCC3C1CCC2", "note": "(stereo unspecified)", "Relative binding affinity": 0.5}
{"molecule": "C#C[C@]1(O)CCC2C3CCC4=CC(=O)CCC4C3CCC21CC", "note": "(stereo partly specified)", "Relative binding affinity": 14}
{"molecule": "CC1(C)CC2C(=C3CCC(=O)C=C31)C=CC1(C)C2CC[C@]1(C)O", "note": "(stereo partly specified)", "Relative binding affinity": 1.2}
{"molecule": "CC12CCC3=C4CCC(=O)C=C4CCC3C1CC[C@@]21CCS(=O)O1", "note": "(stereo partly specified)", "Relative binding affinity": 23}
{"molecule": "C#C[C@]1(O)CCC2C3CCC4=CC(=O)CCC4=C3C=CC21CCC", "note": "(stereo partly specified)", "Relative binding affinity": 6.4}
{"molecule": "CCCC12CCC3=C4CCC(=O)C=C4CCC3C1CC[C@@H]2O", "note": "(stereo partly specified)", "Relative binding affinity": 1.9}
{"molecule": "CCC12C=CC3=C4CCC(=O)C=C4CCC3C1CC[C@@H]2O", "note": "(stereo partly specified)", "Relative binding affinity": 20}
{"molecule": "CC12CCC3=C4CCC(=O)C=C4CCC3C1CC[C@]2(C)O", "note": "(stereo partly specified)", "Relative binding affinity": 6}
{"molecule": "CCCC12CCC3C4CCC(=O)C=C4CCC3C1CC[C@@H]2O", "note": "(stereo partly specified)", "Relative binding affinity": 2.1}
{"molecule": "C[C@]12CC[C@H]3[C@@H](CCC4=CC(=O)CC[C@@H]43)[C@@H]1CC[C@@H]2O", "Relative binding affinity": 0.5}
{"molecule": "CC(=O)[C@H]1CC[C@H]2[C@@H]3CCC4=CC(=O)CC[C@@H]4[C@H]3CC[C@]12C", "Relative binding affinity": 0.6}
{"molecule": "C[C@]1(O)CC[C@H]2[C@@H]3CCC4=CC(=O)CCC4=C3C=C[C@@]21C", "note": "(stereo in doubt; 12)", "Relative binding affinity": 26}
{"molecule": "C[C@@H]1CC2=CC(=O)CC[C@@H]2[C@H]2CC[C@@]3(C)[C@@H](CC[C@]3(C)O)[C@@H]21", "Relative binding affinity": 1.4}
{"molecule": "C[C@]1(O)CC[C@H]2[C@@H]3CCC4=CC(=O)CC[C@@H]4[C@H]3CC[C@@]21C", "Relative binding affinity": 1.5}
{"molecule": "CC1(C)CC2=C3C=CC4(C)C(CC[C@]4(C)O)C3CCC2=CC1=O", "note": "(stereo partly specified)", "Relative binding affinity": 0.4}
{"molecule": "CC12C=CC3=C4CCC(=O)C=C4CCC3C1CC[C@@]21CCS(=O)O1", "note": "(stereo partly specified)", "Relative binding affinity": 35}
{"molecule": "CC12CCC3=C4CCC(=O)C=C4CCC3C1CC[C@@]21CCC(=O)O1", "note": "(stereo partly specified)", "Relative binding affinity": 17}
{"molecule": "CC12C=CC3=C4CCC(=O)C=C4CCC3C1CC[C@@]21CCC(=O)O1", "note": "(stereo partly specified)", "Relative binding affinity": 62}
{"molecule": "CC12C=CC3=CCCCC3C1CC[C@]2(C)O", "note": "(stereo partly specified)", "Relative binding affinity": 38}
{"molecule": "CCC12CCC3C4CCC(=O)C=C4CCC3C1CC[C@@H]2O", "note": "(stereo partly specified)", "Relative binding affinity": 2.1}
{"molecule": "C#C[C@]1(O)CCC2C3CCC4=CC(=O)CCC4C3CCC21CCC", "note": "(stereo partly specified)", "Relative binding affinity": 9.8}
{"molecule": "C[C@]12CCC3=C4CCC(=O)C=C4CC[C@H]3[C@@H]1CC[C@@H]2O", "Relative binding affinity": 1.6}
{"molecule": "CC(=O)[C@@]1(C)CCC2C3CCC4=CC(=O)CCC4=C3CCC21C", "note": "(stereo partly specified)", "Relative binding affinity": 4.5}
{"molecule": "CC(=O)[C@H]1CCC2C3CCC4=CC(=O)CCC4=C3CCC21C", "note": "(stereo partly specified)", "Relative binding affinity": 5.1}
{"molecule": "CCC12CCC3=C4CCC(=O)C=C4CCC3C1CC[C@@H]2O", "note": "(stereo partly specified)", "Relative binding affinity": 5.1}
{"molecule": "C#C[C@]1(O)CCC2C3CCC4=CC(=O)CCC4=C3CCC21CC", "note": "(stereo partly specified)", "Relative binding affinity": 17}
{"molecule": "C#C[C@]1(O)CCC2C3CCC4=CC(=O)CCC4=C3CCC21CCC", "note": "(stereo partly specified)", "Relative binding affinity": 5.5}
{"molecule": "CC(=O)[C@@]1(C)CCC2C3CCC4=CC(=O)CCC4=C3C=CC21C", "note": "(stereo partly specified)", "Relative binding affinity": 2.4}
{"molecule": "CCCC12C=CC3=C4CCC(=O)C=C4CCC3C1CC[C@@H]2O", "note": "(stereo partly specified)", "Relative binding affinity": 6}
{"molecule": "CC(=O)[C@H]1CCC2C3CCC4=CC(=O)CCC4=C3C=CC21C", "note": "(stereo partly specified)", "Relative binding affinity": 1.5}
{"molecule": "C#C[C@]1(O)CC[C@H]2[C@@H]3CCC4=CC(=O)CCC4=C3C=C[C@@]21CC", "Relative binding affinity": 77}
{"molecule": "C#C[C@]1(O)CC[C@H]2[C@@H]3CCC4=CC(=O)CCC4=C3C=C[C@@]21C", "Relative binding affinity": 11}
{"molecule": "CC1=C2CCC3C(=C2CCC1=O)C=CC1(C)C3CC[C@]1(C)O", "note": "(stereo partly specified)", "Relative binding affinity": 0.5}
{"molecule": "C[C@]1(O)CC[C@H]2[C@@H]3CCC4=CC(=O)CCC4=C3C=C[C@@]21C", "note": "(stereo in doubt; 39)", "Relative binding affinity": 26}
{"molecule": "CC1CC2=C3C=CC4(C)C(CC[C@]4(C)O)C3CCC2=CC1=O", "note": "(stereo partly specified)", "Relative binding affinity": 1.5}
{"molecule": "CCC12C=CC3=C4CCC(=O)C=C4CCC3C1CC[C@]2(C)O", "note": "(stereo partly specified)", "Relative binding affinity": 155}
{"molecule": "CC12C=CC3=C4CCC(=O)C=C4CCC3C1CCC2=O", "note": "(stereo unspecified)", "Relative binding affinity": "< 0.1"}
{"molecule": "CC(=O)[C@@]1(C)CCC2C3CCC4=CC(=O)CCC4C3CCC21C", "note": "(stereo partly specified)", "Relative binding affinity": 0.7}
{"molecule": "CC12C=CC3=C4CCCC=C4CCC3C1CC[C@]2(C)O", "note": "(stereo partly specified)", "Relative binding affinity": 0.3}
{"molecule": "CC12C=CC3=C4CC(=O)CC=C4CCC3C1CC[C@]2(C)O", "note": "(stereo partly specified)", "Relative binding affinity": 68}
{"molecule": "CC12CCC3C4CCC(=O)C=C4CCC3C1CC[C@@]21CCC(=O)O1", "note": "(stereo partly specified)", "Relative binding affinity": 0.1}
